Bioassay records as filed in PubChem BioAssay.
NPY-Y2 antag: NPY-Y2 receptor antagonists, primary screen, cell-based; Neuropeptide Y receptor type 2 (Homo sapiens), P49146; NPY-Y2 expressing cells, antagonist mode; inhibition, % at 2.7 µM; actives 0.99% (n = 140,000); AID 793, 2007; in the data active means inhibition above about 17%
NPY Y1 blocker: NPY-Y1 receptor antagonists, primary screen, cell-based; Neuropeptide Y receptor type 1 (Homo sapiens), P25929; HEK293-CNG Y1 cells, membrane potential fluorescence; NPY at EC95, then isoproterenol; actives 1% (n = 200,000); inhibition, % at 3.6 µM;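 active means inhibition above the campaign mean inhibition of all tested compounds plus 3 SD, cut at about 20% in these data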
Target sequence (P25929 whole entry, looked up): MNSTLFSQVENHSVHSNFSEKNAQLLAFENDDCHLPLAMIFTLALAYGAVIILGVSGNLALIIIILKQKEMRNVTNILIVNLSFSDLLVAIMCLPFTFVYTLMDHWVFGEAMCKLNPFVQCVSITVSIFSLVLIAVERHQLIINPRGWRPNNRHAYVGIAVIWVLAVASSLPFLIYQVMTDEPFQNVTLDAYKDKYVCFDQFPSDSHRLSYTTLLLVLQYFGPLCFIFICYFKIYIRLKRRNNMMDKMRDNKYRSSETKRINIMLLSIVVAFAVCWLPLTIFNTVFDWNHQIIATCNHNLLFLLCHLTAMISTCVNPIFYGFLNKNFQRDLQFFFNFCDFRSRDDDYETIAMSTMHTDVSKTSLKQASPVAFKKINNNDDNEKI
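Assay system: HEK293 Y1/CNG channel cell line; Doses: single compound dose of 3.6 µM, 0.4% DMSO; Timing: dye 3 h, compound 60 min room temperature, stimulation 45 min; Technique: Membrane-potential fluorescent dye readout; Measure: % inhibition of NPY effect.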
NPY1 pot ag: NPY-Y1 receptor potentiators or agonists, primary screen, cell-based. activation, % at 3.6 µM. AID 1304, 2008. actives 0.37% (n = 220,000). Neuropeptide Y receptor type 1 (Homo sapiens), P25929. NPY-Y1 expressing cells, potentiator/agonist activation; in the data active means activation above about 33%, passing the limit was not always enough;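 further: cells stimulated with NPY at EC10 then isoproterenol at EC100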
Measles CPE: compounds protecting cells from measles virus cytopathic effect, primary screen, measles RdRp inhibitor project, single point, MLSMR library, absorbance | AID 841, 2007 | actives 1.5% (n = 140,000) | Measles virus-infected cells, CPE protection | protection (pct of control), % at 4 µM; in the data active means protection mostly above about 24%, no sharp cut-off; inactive means mostly below about 26%
NPY-Y2 PAM-ag: NPY-Y2 potentiators or agonists, primary screen, cell-based; Neuropeptide Y receptor type 2 (Homo sapiens), P49146; activation, % at 3.6 µM; actives 0.45% (n = 220,000); cells expressing NPY-Y2, potentiator/agonist read-out; in the data active means activation above about 27%;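 further: cells stimulated with NPY near EC25 plus isoproterenol at EC100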
Rad51 HR inh: human RAD51 strand exchange inhibitors, primary screen, biochemical, fluorescence | DNA repair protein RAD51 homolog 1 (Homo sapiens), Q06609 | hRad51 DNA strand exchange, fluorescence dequenching | inhibition, % at 10 µM | actives 0.085% (n = 200,000) | AID 1385, 2008;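 active means inhibition above 40% at the single screening dose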
Target sequence (Q06609 whole entry, looked up): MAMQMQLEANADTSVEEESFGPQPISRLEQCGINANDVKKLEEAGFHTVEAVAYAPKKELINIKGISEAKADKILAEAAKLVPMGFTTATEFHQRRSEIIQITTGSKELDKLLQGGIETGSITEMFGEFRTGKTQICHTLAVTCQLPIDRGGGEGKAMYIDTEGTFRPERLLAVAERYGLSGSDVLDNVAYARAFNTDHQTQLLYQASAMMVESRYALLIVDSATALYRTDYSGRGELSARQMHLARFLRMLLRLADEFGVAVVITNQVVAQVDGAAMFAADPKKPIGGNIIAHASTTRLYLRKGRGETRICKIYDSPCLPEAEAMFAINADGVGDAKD
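Test system: preformed human Rad51 ssDNA filaments; also added: Donor/quencher-labelled 47-bp dsDNA substrate; doses: 10 µM final, single point; times: 37 °C 15-min filament assembly, 30-min compound preincubation, 15-min exchange; detection: FRET fluorescence dequenching, excitation 485 nm, emission 520 nm; read-out basis: Fluorescence-based percent inhibition, control- and blank-normalised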
Of the large screens only hits and unclear results are named; the others gave an inactive call. Most compounds without a hit are left out; they make up all but 2.8% or so of the library.

O=C(NC1CCCCC1)c1cc(-c2ccccn2)nc2ccccc12	none (no result: NPY-Y2 antag, Measles CPE)
CC1(C)CC(=O)c2cnc(N3CCc4ccccc43)nc2C1	none (no result: NPY-Y2 antag, NPY Y1 blocker, Measles CPE)
Cc1ccccc1C(=O)c1c[nH]c(C(N)=O)c1	NPY1 pot ag 111
C=CCn1cc(/C=N/Nc2nc3ccccc3[nH]2)c2ccccc21	NPY1 pot ag 48, NPY-Y2 PAM-ag 47 (no result: Rad51 HR inh)
Cc1ccc(-n2nc(C(=O)c3ccccc3)n3c(=O)cc(-c4ccccc4)nc23)cc1	Measles CPE 26.1
OC(CNCCNc1ncccc1C(F)(F)F)COc1ccc(F)cc1 (centres undefined)	NPY1 pot ag 86, NPY-Y2 PAM-ag 61 (no result: NPY-Y2 antag, NPY Y1 blocker, Measles CPE, Rad51 HR inh)
COC(=O)c1ccc(N2C(=O)CC(N3CCOCC3)C2=O)cc1 (centres undefined)	Measles CPE 40.2
CCCN(CCC)S(=O)(=O)c1ccc(Cl)c([N+](=O)[O-])c1	NPY1 pot ag 76.6, NPY-Y2 PAM-ag 77.1 (no result: NPY-Y2 antag, Measles CPE)
CC(C)C(C(=O)Nc1sc2c(c1C#N)CCCCC2)N1C(=O)c2ccccc2C1=O (centres undefined)	Measles CPE 56.2
Cn1c(=O)c2c(ncn2CC(=O)NCc2cccnc2)n(C)c1=O	Measles CPE 39.1
CC1(C)CC(=O)C2=C(C1)Nc1ccccc1NC2c1ccc2c(c1)OCO2 (centres undefined)	Measles CPE 41
COc1ccc(NC(=O)C(NC(=O)c2ccc(=O)[nH]c2)c2ccc(C)cc2)cc1 (centres undefined)	Measles CPE 33
CCOc1cc(C(=O)N(C)Cc2cc3ccccc3[nH]c2=O)cc(OCC)c1OCC	Measles CPE 64
CCCCc1nc(N2CCOCC2)c(C#N)c2c1CCCC2	Measles CPE 55.6
c1ccc(-c2nnc(CSc3nc4ccccc4[nH]3)o2)cc1	Measles CPE 33.4
O=C(NC(CCl)c1ccccc1)c1ccc(Cl)cc1 (centres undefined)	none (no result: NPY-Y2 antag, Measles CPE)
COc1ccc(OC)c(NC(=O)Cn2cc(C=O)c3ccccc32)c1	none (no result: NPY-Y2 antag, Measles CPE)
CCOC(=O)CN1C(=O)N[C@@H](CCc2ccccc2)[C@H](C(=O)OC)[C@H]1C	none (no result: NPY-Y2 antag, NPY Y1 blocker, NPY1 pot ag, Measles CPE, NPY-Y2 PAM-ag)
Cc1ccc(-c2nc3sc4c(N)ncnc4c3c3c2CCCC3)cc1	Measles CPE 24.8
O=S(=O)(c1ccc(-c2cn3ccccc3n2)cc1)N1CCOCC1	Measles CPE 63.5
Cc1cccc(NC(=O)CCC(=O)OCC(=O)c2ccc(Oc3ccc([N+](=O)[O-])cc3)cc2)c1	NPY1 pot ag 53, NPY-Y2 PAM-ag 47 (no result: Rad51 HR inh)
O=C(Cn1cnc2cc([N+](=O)[O-])ccc2c1=O)NC1CCS(=O)(=O)C1 (centres undefined)	none (no result: NPY-Y2 antag, Measles CPE)
CCC1(CC)Cc2ccccc2C2=C(C(=O)N3CCCCC3)C(=O)C(=O)N21	none (no result: NPY-Y2 antag, Measles CPE, Rad51 HR inh)
CCCC1=NN(c2ccc([N+](=O)[O-])cc2)C(=O)/C1=C\N(C)C	Measles CPE 32.3
Cc1ccc(-c2nnc(-c3cccc(Br)c3)o2)cc1	none
CC(C)C(c1nnnn1C(C)(C)C)N1CCN(c2cccc(Cl)c2)CC1 (centres undefined)	NPY-Y2 antag 22, NPY Y1 blocker 48
CCSc1nc(N)c2c3c(sc2n1)CN(C)CC3	Measles CPE 43.8
CCN(CC)CCN1C(=O)C(O)=C(C(=O)c2cc3cccc(OC)c3o2)C1c1cccs1 (centres undefined)	none (no result: NPY-Y2 antag, NPY Y1 blocker, Measles CPE)
Cc1cccc(CC2S/C(=N/N=C/c3ccco3)NC2=O)c1 (centres undefined)	none (no result: NPY-Y2 antag, Measles CPE)
CCCN(CCC)S(=O)(=O)c1ccc(C(=O)Nc2nc(-c3ccccc3)c(C(=O)OCC)s2)cc1	Measles CPE 50.2
CCCOc1ccc(N2C(=O)C3ON(c4ccccc4)C(CCC)C3C2=O)cc1 (centres undefined)	Measles CPE 25.5
N=c1n(CCN2CCCCC2)c2ccccc2n1CC(O)c1ccco1 (centres undefined)	none (no result: NPY-Y2 antag, NPY Y1 blocker, Measles CPE)
CCOC(=O)c1nn(-c2ccc(C)cc2)c2nc(Nc3ccccc3)cc(=O)n12	none
O=C(O)CC1(CC(=O)Nc2ccc3ccccc3n2)CCCCC1	none (no result: NPY-Y2 antag, NPY Y1 blocker, Measles CPE)
Cc1cccc(CCNS(=O)(=O)c2ccc(S(=O)(=O)N3CCCCC3)cc2)c1	none
CCc1ccc2c(c1)cc(C)c1nnc(SCC(=O)Nc3cc(OC)c(OC)cc3C(=O)O)n12	none (no result: NPY-Y2 antag, Measles CPE, Rad51 HR inh)
CC(C)C(c1nnnn1Cc1ccco1)N1CCN(c2cccc(Cl)c2)CC1 (centres undefined)	none (no result: Rad51 HR inh)
CCOC(=O)c1nn(-c2cccc(C)c2)c2nnc(Cc3ccc(C)cc3)c(=O)n12	none
Cc1ccc(CNCC(=O)Nc2ccc(N3CCOCC3)cc2)cc1	none (no result: NPY-Y2 antag, NPY Y1 blocker, Measles CPE)
COc1ccccc1CNC(=O)CSc1ccccc1	none (no result: NPY-Y2 antag, Measles CPE)
COC(=O)c1c(NC(=O)c2c(C)noc2C)sc2c1CCCCCC2	none
Cc1cccc(CCNS(=O)(=O)c2ccc(S(=O)(=O)N3CCC(C)CC3)cc2)c1	NPY Y1 blocker 22.0 (no result: Measles CPE)
CCCCCCCC[n+]1c(C)n(-c2ccccc2)c2ccc(NC(C)=O)cc21	none (no result: NPY-Y2 antag, Measles CPE)
O=C(CSc1ccc(Cl)cc1)NCc1ccncc1	none (no result: NPY-Y2 antag, Measles CPE)
O=C(c1ccc(F)cc1)N(NC(=O)C(O)(c1ccccc1)c1ccccc1)c1ccccc1	NPY-Y2 antag 29.6, NPY Y1 blocker 48.8
Cc1ccc(-n2c(C)cc(/C=N/NC(=O)Cn3c4ccccc4c(=O)c4ccccc43)c2C)cc1	NPY1 pot ag 60.9, NPY-Y2 PAM-ag 55.5
CCCn1ncc(CN2CCN(Cc3ccc(C)o3)C(CCO)C2)c1C (centres undefined)	none (no result: NPY-Y2 antag, NPY Y1 blocker, Measles CPE)
O=c1c2ccccc2nnn1Cc1ccc(Br)cc1	none (no result: NPY-Y2 antag, Measles CPE)
CCn1cc([N+](=O)[O-])c(C(=O)N2N=C(c3ccccc3)CC2c2ccc([N+](=O)[O-])cc2)n1 (centres undefined)	Measles CPE 27 (no result: Rad51 HR inh)
Cc1cc(N2CCCCC2)nc(N2CCCCC2)n1	none (no result: NPY-Y2 antag, Measles CPE)
C=CCN1C(=O)/C(=C2/Sc3ccccc3N2C)SC1=Nc1ccccc1C	Measles CPE 51.2
CC(NC(=O)CCc1ccccc1)c1cc2c(cc1Cl)OCCO2 (centres undefined)	none (no result: Rad51 HR inh)
CCOc1cc(O)c(-c2[nH]ncc2-c2nc(C)cs2)cc1CC	none (no result: NPY-Y2 antag, NPY Y1 blocker, Measles CPE, Rad51 HR inh)
O=C(NCCc1c[nH]c2ccccc12)c1cccnc1	Measles CPE 74
Cc1ccc(C(C)C)c(OCC(=O)Nc2ccccc2N2CCN(C)CC2)c1	none
c1ccc2c(c1)OC(CCCN1CCCCC1)c1ccccc1S2 (centres undefined)	NPY-Y2 antag 17.4, NPY Y1 blocker 40.3
CC(C(=O)N1CCCC1)N1CCN(c2ccccc2O)CC1 (centres undefined)	none (no result: NPY-Y2 antag, Measles CPE)
COc1ccccc1NC(=O)c1sc(NC(=O)c2ccco2)c(C#N)c1C	none
Cc1occc1C(=O)NC1CCCCCCC1	Measles CPE 28 (no result: Rad51 HR inh)
